Publication PMC7475184 (Heliyon, 2020)
Converted amounts (≈) assume the structure as drawn.

How the values were obtained:
PC3 (prostate) cells = experiment: Cytotoxic activity, Cell Titer 96 proliferation kit; type: cell-based, human; conditions: for IC50: Homo sapiens, PC-3, read-out: IC50, PC3; for IC50, PC3: PC3 cells
How it was run: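 PC3 cells kept in RPMI-1640 at 37 °C under 5% CO2. Dose-response over 100, 10, 1, 0.1 and 0.01 μg/mL test compound. Viability measured with a Cell Titer 96 aqueous kit by absorbance at 450 nm. Paclitaxel reference. Triplicates in three independent experiments; IC50 derived by regression analysis.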

HeLa (cervical) cells = experiment: Cytotoxic activity, Cell Titer 96 proliferation kit; type: cell-based, human; conditions: for IC50: Homo sapiens, HeLa, read-out: IC50, Hela; for IC50, Hela: HeLa cells
How it was run: (§1)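 Cells grown in DMEM with 10% fetal bovine serum and 2 mM glutamine at 37 °C under 5% CO2. Test compounds at 100, 10, 1, 0.1 and 0.01 μg/mL for a dose-response curve. Viability read with a Cell Titer 96 aqueous kit by absorbance at 450 nm. Paclitaxel reference. Triplicates in three independent experiments; IC50 by regression analysis.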

[1] = system: P. aeruginosa resistant to carbapenems (13–1391); experiment: Antibacterial activity, microdilution method; type: cell-based, Pseudomonas aeruginosa; conditions: for MIC: Pseudomonas aeruginosa, read-out: MIC, PARC; for MIC, PARC: MDR clinical isolate, microdilution
How it was run: (§2)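 Drug-resistant clinical isolates from a university hospital, tested by broth microdilution in Mueller Hinton medium. Test compounds at 200, 100, 50, 25, 12.5, 6.25 and 3.12 μg/mL. Levofloxacin positive control at the same concentrations; DMSO (6%–0.09%, v/v) negative control. MIC taken as the lowest concentration inhibiting bacterial growth. Three repeat experiments.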

[2] = system: carbapenems-resistant Klebsiella pneumoniae NDM-1+ (14–3335); experiment: Antibacterial activity, microdilution method; type: cell-based; conditions: for MIC: Klebsiella pneumoniae, read-out: MIC, KPNDM-1+; for MIC, KPNDM-1+: MDR clinical isolate, microdilution
How it was run: as §2

[3] = system: Linezolid-resistant Staphylococcus epidermidis (14–583); experiment: Antibacterial activity, microdilution method; type: cell-based; conditions: for MIC: Staphylococcus epidermidis, read-out: MIC, LRSE; for MIC, LRSE: MDR clinical isolate, microdilution
How it was run: as §2

A549 (lung) cells = experiment: Cytotoxic activity, Cell Titer 96 proliferation kit; type: cell-based, human; conditions: for IC50: Homo sapiens, A549, read-out: IC50, A549; for IC50, A549: A549 cells
How it was run: as §1

[4] = system: Klebsiella pneumoniae producer of ESBL (14–2081); experiment: Antibacterial activity, microdilution method; type: cell-based; conditions: for MIC: Klebsiella pneumoniae, read-out: MIC, KPPB; for MIC, KPPB: MDR clinical isolate, microdilution
How it was run: as §2

[5] = system: Vancomycin-resistant Enterococcus faecium (10–984); experiment: Antibacterial activity, microdilution method; type: cell-based; conditions: for MIC: Enterococcus faecium, read-out: MIC, VREF; for MIC, VREF: MDR clinical isolate, microdilution
How it was run: as §2

[6] = system: immortalized human hepatocytes (IHH); type: cell-based; conditions: for IC50: Homo sapiens, Hepatocyte, read-out: IC50, IHH; for IC50, IHH: non-cancerous control cells IHH
How it was run: as §1

[7] = system: HepG2 (hepatocellular) cells; experiment: Cytotoxic activity, Cell Titer 96 proliferation kit; type: cell-based, human; conditions: for IC50: Homo sapiens, HepG2, read-out: IC50, HepG2; for IC50, HepG2: HepG2 cells
How it was run: as §1

[8] = system: carbapenems-resistant Klebsiella pneumoniae (OXA-48 positive); experiment: Antibacterial activity, microdilution method; type: cell-based; conditions: for MIC: Klebsiella pneumoniae, read-out: MIC, KPRO; for MIC, KPRO: MDR clinical isolate, microdilution
How it was run: as §2

[9] = system: Methicillin-Resistant Staphylococcus aureus (14–2095); experiment: Antibacterial activity, microdilution method; type: cell-based; conditions: for MIC: Staphylococcus aureus, MRSA, read-out: MIC, MRSA; for MIC, MRSA: MDR clinical isolate, microdilution
How it was run: as §2

[10] = system: Hep3B (hepatocellular) cells; experiment: Cytotoxic activity, Cell Titer 96 proliferation kit; type: cell-based, human; conditions: for IC50: Homo sapiens, Hep3B, read-out: IC50, Hep3B; for IC50, Hep3B: Hep3B cells
How it was run: as §1

[11] = system: Escherichia coli producing extended-spectrum beta-lactamase (14–2081); experiment: Antibacterial activity, microdilution method; type: cell-based; conditions: for MIC: Escherichia coli, read-out: MIC, ECPB; for MIC, ECPB: MDR clinical isolate, microdilution
How it was run: as §2

[12] = system: hepatocellular carcinoma lines; experiment: Selectivity Index on hepatocellular carcinoma lines versus IHH; type: cell-based, human; conditions: HepG2 and Hep3B versus IHH
[13] = system: Carbapenems-resistant Acinetobacter baumannii (12–666); experiment: Antibacterial activity, microdilution method; type: cell-based; conditions: for MIC: Acinetobacter baumannii, read-out: MIC, CRAB; for MIC, CRAB: MDR clinical isolate, microdilution
How it was run: as §2

P. aeruginosa = conditions: Vernonia auriculifera screening; ref Kiplimo et al., 2011; cited from earlier work
MCF7 (breast) cells = experiment: Cytotoxic activity, Cell Titer 96 proliferation kit; type: cell-based, human
How it was run: as §1

SMILES: CCCCCCCCCCCCCCCCCCCCCCCC(=O)OCC(O)CO (stereo not drawn) [compound 2, 2,3-dihydroxypropyl tetracosanoate]
- IC50 (PC3 (prostate) cells): 75 ± 5 µg/mL (≈ 169 µM)
- IC50 (HeLa (cervical) cells): 82 ± 8 µg/mL (≈ 185 µM)
- MIC [1]: 200 µg/mL (≈ 452 µM)
- MIC [2]: 200 µg/mL (≈ 452 µM)
- MIC [3]: 200 µg/mL (≈ 452 µM)
- IC50 (A549 (lung) cells): > 100 µg/mL
- MIC [4]: > 200 µg/mL
- MIC [5]: 200 µg/mL (≈ 452 µM)
- IC50 [6]: 100 µg/mL (≈ 226 µM)
- IC50 [7]: 75 ± 6 µg/mL (≈ 169 µM)
- MIC [8]: 200 µg/mL (≈ 452 µM)
- MIC [9]: > 200 µg/mL
- IC50 [10]: 73 ± 7 µg/mL (≈ 165 µM)
- MIC [11]: > 200 µg/mL
- Selectivity Index (SI) on hepatocellular carcinoma lines [12]: greater than 1
- MIC [13]: 200 µg/mL (≈ 452 µM)

SMILES: CC[C@H](CC[C@@H](C)[C@H]1CC[C@H]2[C@@H]3CC=C4C[C@@H](O[C@@H]5O[C@H](COC(C)=O)[C@@H](OC(C)=O)[C@H](OC(C)=O)[C@H]5OC(C)=O)CC[C@]4(C)[C@H]3CC[C@]12C)C(C)C [3Ac, β-sitosteryl β-D-tetraacetyl glucopyranoside]
- IC50, PC3 (PC3 (prostate) cells): 43 ± 4 µg/mL (≈ 57.7 µM)
- IC50, Hela (HeLa (cervical) cells): 63 ± 7 µg/mL (≈ 84.6 µM)
- MIC, PARC [1]: 200 µg/mL (≈ 268 µM)
- MIC, KPNDM-1+ [2]: >200 µg/mL
- MIC, LRSE [3]: >200 µg/mL
- IC50, A549 (A549 (lung) cells): 87 ± 8 µg/mL (≈ 117 µM)
- MIC, KPPB [4]: >200 µg/mL
- MIC, VREF [5]: 200 µg/mL (≈ 268 µM)
- IC50, IHH [6]: 78 ± 7 µg/mL (≈ 105 µM)
- IC50, HepG2 [7]: 50 ± 3 µg/mL (≈ 67.1 µM)
- MIC, KPRO [8]: 200 µg/mL (≈ 268 µM)
- MIC, MRSA [9]: >200 µg/mL
- IC50, Hep3B [10]: 49 ± 4 µg/mL (≈ 65.8 µM)
- MIC, ECPB [11]: >200 µg/mL
- MIC, CRAB [13]: 200 µg/mL (≈ 268 µM)

SMILES: C[C@H]1COc2c(N3CCN(C)CC3)c(F)cc3c(=O)c(C(=O)O)cn1c23 [levofloxacin, reference compound]
- MIC [1]: 12.5 µg/mL (≈ 34.6 µM)
- MIC [2]: > 50 µg/mL
- MIC [3]: 6.25 µg/mL (≈ 17.3 µM)
- MIC [4]: > 50 µg/mL
- MIC [5]: 12.5 µg/mL (≈ 34.6 µM)
- MIC [8]: > 50 µg/mL
- MIC [9]: 12.5 µg/mL (≈ 34.6 µM)
- MIC [11]: 12.5 µg/mL (≈ 34.6 µM)
- MIC [13]: 12.5 µg/mL (≈ 34.6 µM)

SMILES: CC(=O)O[C@H]1C(=O)[C@@]2(C)[C@H]([C@H](OC(=O)c3ccccc3)[C@]3(O)C[C@H](OC(=O)[C@H](O)[C@@H](NC(=O)c4ccccc4)c4ccccc4)C(C)=C1C3(C)C)[C@]1(OC(C)=O)CO[C@@H]1C[C@@H]2O [Paclitaxel, reference compound]
- IC50 (PC3 (prostate) cells): 0.0102 µg/mL (≈ 0.0119 µM)
- IC50 (HeLa (cervical) cells): 0.00478 µg/mL (≈ 0.0056 µM)
- IC50 (A549 (lung) cells): 0.00512 µg/mL (≈ 0.006 µM)
- IC50 [6]: 0.0794 µg/mL (≈ 0.093 µM)
- IC50 [7]: 0.064 µg/mL (≈ 0.0749 µM)
- IC50 [10]: 0.033 µg/mL (≈ 0.0386 µM)

SMILES: CCCCCCCCCCCCCCCCCCCCCCCC(=O)OCC(COC(C)=O)OC(C)=O (stereo not drawn) [2Ac, 3-(tetracosanoyloxy) propane-1,2-diyl diacetate]
- MIC, PARC [1]: 200 µg/mL
- MIC, KPNDM-1+ [2]: 200 µg/mL
- MIC, LRSE [3]: 200 µg/mL
- MIC, KPPB [4]: >200 µg/mL
- MIC, VREF [5]: 200 µg/mL
- MIC, KPRO [8]: >200 µg/mL
- MIC, MRSA [9]: >200 µg/mL
- MIC, ECPB [11]: >200 µg/mL
- MIC, CRAB [13]: 100 µg/mL

SMILES: C[C@H]1[C@H](C)CC[C@]2(C)CC[C@]3(C)C(=CC[C@@H]4[C@@]5(C)CC[C@H](O)C(C)(C)[C@@H]5CC[C@]43C)[C@H]12 [α-amyrin]
- MIC, P. aeruginosa (P. aeruginosa): 1000 µg/mL (≈ 2340 µM)

SMILES: CC(=O)OC[C@H]1O[C@@H](O[C@H]2CC[C@]3(C)[C@H]4CC=C5[C@@H]6[C@@H](C)[C@H](C)CC[C@]6(C)CC[C@@]5(C)[C@]4(C)CC[C@H]3C2(C)C)[C@H](OC(C)=O)[C@@H](OC(C)=O)[C@@H]1OC(C)=O [4Ac, α-amyrin tetraacetyl 3-O-β-D-glucopyranoside]
- IC50, PC3 (PC3 (prostate) cells): >100 µg/mL
- IC50, MCF7 (MCF7 (breast) cells): >100 µg/mL
- IC50, Hela (HeLa (cervical) cells): >100 µg/mL
- IC50, A549 (A549 (lung) cells): >100 µg/mL
- IC50, IHH [6]: >100 µg/mL
- IC50, HepG2 [7]: >100 µg/mL
- IC50, Hep3B [10]: >100 µg/mL
